Screens: PubChem BioAssay, several laboratories
This is a sample that favours compounds with a hit; in the whole collection about 1.2% have one here.
proCasp3 act = activators of human procaspase-3 D3A mutant, primary screen, biochemical, absorbance, PC-3 D3A mutant, single concentration; 330,000 tested, 0.11% active; recombinant procaspase-3 D3A, Ac-DEVD-pNA absorbance 405 nm; activation, % at 8.5 µM;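 active = activation above the mean of all tested compounds plus 3 SD, cut at about 21% in these data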
Target sequence (P42574 whole entry D9A/D28A/D175A): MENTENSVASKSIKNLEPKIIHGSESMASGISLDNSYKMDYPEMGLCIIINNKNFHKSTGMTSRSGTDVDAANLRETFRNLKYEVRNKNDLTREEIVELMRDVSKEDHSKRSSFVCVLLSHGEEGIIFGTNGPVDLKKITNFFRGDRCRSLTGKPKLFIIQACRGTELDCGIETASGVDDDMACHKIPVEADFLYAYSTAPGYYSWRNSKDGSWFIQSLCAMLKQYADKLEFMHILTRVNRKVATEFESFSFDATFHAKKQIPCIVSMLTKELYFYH
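Test system: Procaspase-3 D3A mutant, all three cleavage aspartates alanine | Dosing: Single dose, 8.5 µM nominal compound, 0.8% DMSO | Schedule: 1 h preincubation, 2 h reaction | Technique: 405 nm absorbance of p-nitroaniline, reads at 0 and 120 min | Repeats: One well per compound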
LANA-H2B inh = blockers of LANA interaction with H2A/H2B – biochemical, FP readout, HTS, primary screen | cell-free LANA-H2A/H2B peptide, fluorescence polarization | inhibition, % (concentration not given with the values) | 320,000 tested, 0.6% active | AID 2629, 2010; in the data active = inhibition mostly above about 10%, no sharp cut-off; inactive = mostly below about 6.7%
procasp7 counter = procaspase-7 activators, primary screen, counter-screen for procaspase-3 activator project, biochemical, absorbance, HTS, human; Caspase-7 (Homo sapiens), P55210; recombinant procaspase-7, Ac-DEVD-pNA absorbance 405 nm; D23A/D198A/D206A triple mutant, cannot self-cleave; scale: DMSO 0, 5 µM enzyme 100; activation, % at 8.5 µM; 330,000 tested, 0.093% active; AID 463210, 2010;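 active = percent activation above the screen-wide mean plus 3 SD, cut at about 25% in these data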
Target sequence (P55210 whole entry D23A/D198A/D206A): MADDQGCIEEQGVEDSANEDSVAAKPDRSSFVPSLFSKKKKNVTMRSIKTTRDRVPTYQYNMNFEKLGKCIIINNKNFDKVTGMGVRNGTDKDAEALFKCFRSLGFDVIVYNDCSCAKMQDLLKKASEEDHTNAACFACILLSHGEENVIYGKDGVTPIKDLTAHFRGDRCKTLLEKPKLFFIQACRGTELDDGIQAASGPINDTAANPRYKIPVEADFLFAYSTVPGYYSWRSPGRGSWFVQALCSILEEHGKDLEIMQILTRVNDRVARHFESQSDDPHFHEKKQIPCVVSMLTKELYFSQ
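Assay system: Uncleavable procaspase-7 mutant enzyme / Input: 2 µM procaspase-7 mutant as dispensed / Dosing: single nominal 8.5 µM compound dose, 0.8% DMSO final / Timing: 1 h enzyme–compound preincubation and 2 h substrate reaction, both 25 °C / Detection: p-Nitroaniline absorbance at 405 nm, read at 0 and 120 min / Replication: singlicate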
ASAP1 GAP inh = inhibitors of human ASAP1 ArfGAP activity, primary screen, biochemical, fluorescence polarization; Arf-GAP with SH3 domain, ANK repeat and PH domain-containing protein 1 (Homo sapiens), …; 360,000 tested, 0.19% active; inhibition, % at 16.5 µM; ASAP1-stimulated ARF1 GTP hydrolysis, GDP FP detection; in the data active = inhibition above about 25%
Yeast superoxide = reduction of superoxide in aged yeast, primary screen, HTS | 330,000 tested, 0.18% active | S. cerevisiae aged cells, superoxide DHE fluorescence; active compounds read low | superoxide response (% of plate mean), % at 10 µM;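 active = superoxide response under a set limit, about three screen SD below normal, cut at about 65% in these data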;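 note: yeast aged for seven days with compound at 30 °C before DHE staining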
ARFGAP1 inh = inhibitors of rat ARFGAP1 GAP activity, primary screen, biochemical, fluorescence polarization, GDP tracer. Arfgap1-stimulated ARF1 GTP hydrolysis, GDP FP detection. inhibition, % at 16.5 µM. AID 651572, 2012. 360,000 tested, 0.26% active;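 active = inhibition above a per-plate limit, mean inhibition of low control wells plus 3 SD, cut at about 25% in these data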
Target sequence (Q62848 1-136 limits assumed): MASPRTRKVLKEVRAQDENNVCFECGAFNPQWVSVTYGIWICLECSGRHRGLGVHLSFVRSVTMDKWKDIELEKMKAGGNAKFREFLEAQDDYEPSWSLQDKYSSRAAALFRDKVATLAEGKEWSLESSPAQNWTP
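system = rat Arfgap1 catalytic domain, aa 1-136 | technique = FP, GDP Alexa 633 tracer displaced from anti-GDP antibody, 620/688 nm | compound = one concentration, 16.5 µM, DMSO 1.26% | medium = HEPES-based buffer, pH 7.5 | timing = compound-enzyme preincubation 20 min, reaction 120 min, detection 60 min, 25 °C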
ARFGAP1 confirm = ARFGAP1 inhibitor hit confirmation, biochemical, fluorescence polarization, triplicate | ARFGAP1-stimulated ARF1 GTP hydrolysis, GDP tracer FP | inhibition, % at 16.5 µM | 890 tested, 30% active | AID 651608, 2012 | shares compounds with ARFGAP1 inh;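 active = average inhibition over triplicates above the hit cutoff set in the earlier primary screen, cut at about 25% in these data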
Each line names hits and unclear results; the compound was inactive in the other large screens (follow-up assays come after a bar, where shown).

Cc1cc(NS(=O)(=O)c2ccc(NS(=O)(=O)c3ccc(Br)cc3)cc2)no1	ARFGAP1 inh 27 | ARFGAP1 confirm inactive
COc1cccc(NC(=O)N(C)C[C@H]2OCc3ccccc3-c3c(n(C)c4ccccc34)C(=O)N([C@H](C)CO)C[C@H]2C)c1	none (no result: proCasp3 act, LANA-H2B inh, procasp7 counter, Yeast superoxide)
COCCNCc1nc2sc(C)c(-c3ccccc3)c2c(=O)[nH]1	ARFGAP1 inh 28 | ARFGAP1 confirm inactive
Cc1ccc(C2(C)NC(=O)N(CC(=O)NC(=O)NC(C)C)C2=O)cc1 (stereo not drawn)	ARFGAP1 inh 30 | ARFGAP1 confirm inactive
CN1CC=C2C(C#N)=C(N)C(C#N)(C#N)C(CCc3ccccc3)C2C1 (stereo not drawn)	none (no result: ASAP1 GAP inh, ARFGAP1 inh)
Cc1ccc(/C=C(\CCC(=O)O)c2nc3ccccc3s2)cc1[N+](=O)[O-]	ARFGAP1 inh 31 | ARFGAP1 confirm 39
Cc1cccc(N(C)S(=O)(=O)c2c[nH]c3ccc([N+](=O)[O-])cc23)c1	ARFGAP1 inh 26 (no result: LANA-H2B inh) | ARFGAP1 confirm inactive
Cc1ccc2sc(-c3ccc(NC(=O)c4cc(-n5cnnc5)ccc4Cl)cc3)nc2c1	ARFGAP1 inh 28 | ARFGAP1 confirm inactive
Cc1cc(F)ccc1S(=O)(=O)N1CCCOC1CNC(=O)C(=O)NCc1ccncc1 (stereo not drawn)	none
O=C(OCC(=O)N1CCN(C(=O)c2ccco2)CC1)c1cc(-c2ccc(Cl)c(Cl)c2Cl)nc2ccccc12	ARFGAP1 inh 36 | ARFGAP1 confirm 45
COc1ccccc1N(C(=O)c1snc(C(N)=O)c1N)C(C(=O)NCc1ccccc1)c1ccc(O)cc1 (stereo not drawn)	none (no result: proCasp3 act, LANA-H2B inh, procasp7 counter, Yeast superoxide)
COc1ccc(C(=O)Nc2cccc(-c3ccc(N4CCOCC4)nn3)c2)cc1OC	ARFGAP1 inh 29 | ARFGAP1 confirm inactive
O=C(Nc1nnc(C2CC2)o1)c1ccc(S(=O)(=O)N2CCCCC2)cc1	none
COCCn1c(=NC(=O)C2COc3ccccc3O2)sc2cc(S(N)(=O)=O)ccc21 (stereo not drawn)	none
COc1ccc(-c2cc(C(=O)Nc3cccc(S(=O)(=O)NCc4ccco4)c3)c3ccccc3n2)cc1OC	ARFGAP1 inh 26 | ARFGAP1 confirm inactive
CCc1ccc(NC(=O)CC2C(=O)NCCN2C(=O)c2ccc(F)cc2)cc1 (stereo not drawn)	none
COc1ccc(CN(C)C(=O)Cn2cnc(C(=O)Nc3ccc(C)c(C)c3)n2)cc1OC	ARFGAP1 inh 29 (no result: LANA-H2B inh) | ARFGAP1 confirm inactive
Cn1nc(-c2ccc(C(=O)Nc3cccnc3)cc2)c2ccccc2c1=O	ARFGAP1 inh 25 | ARFGAP1 confirm inactive
CC(=O)N1c2ccccc2C(C)(c2ccccc2)CC1(C)C (stereo not drawn)	none (no result: ASAP1 GAP inh, ARFGAP1 inh)
O=C(CCCc1ccccc1)N=C1SC2CS(=O)(=O)CC2N1c1ccccc1F (stereo not drawn)	ARFGAP1 inh 29 | ARFGAP1 confirm inactive
CCCCCCCCNS(=O)(=O)CCNC1CC1	none (no result: proCasp3 act, LANA-H2B inh, procasp7 counter, Yeast superoxide)
COc1cc(Cl)c(NC2=CC(=O)C(=O)c3ccccc32)c(OC)c1	ARFGAP1 inh 28 | ARFGAP1 confirm inactive
COc1ccc(OC)c(NC(=O)CCn2cccc2)c1	none
COc1ccc(S(=O)(=O)N2CCN(Cc3cc(OC)c(OC)cc3OC)CC2)cc1	ARFGAP1 inh 27 | ARFGAP1 confirm inactive
COc1cc(O)ccc1C=O	none
COc1cc(/C=C(\C#N)c2ccccn2)ccc1OCC(=O)Nc1c(Cl)cccc1Cl	ARFGAP1 inh 29 (no result: LANA-H2B inh) | ARFGAP1 confirm 31
COc1ccc(N(C(=O)c2ccco2)C(C(=O)NC2CCCC2)c2cccnc2)c(OC)c1 (stereo not drawn)	ARFGAP1 inh 26 | ARFGAP1 confirm inactive
OC1CCN(c2cc(-c3ccccc3)nc3cc(-c4ccc(F)cc4)nn23)CC1	none
COc1ccc(N=Nc2cc(OC)c(N)cc2OC)cc1	none (no result: proCasp3 act, LANA-H2B inh, procasp7 counter, Yeast superoxide)
CCSCCOC(=O)C1=C(C)NC(=O)NC1c1cccc(OC)c1OC (stereo not drawn)	ARFGAP1 inh 26 | ARFGAP1 confirm inactive
O=C(N[C@H](C(=O)N1CCC[C@H]1C(=O)NCCc1ccccc1Cl)C1CCCCC1)c1ccc(Cl)c(Cl)c1	none (no result: proCasp3 act, LANA-H2B inh, procasp7 counter, Yeast superoxide)
Cc1ccc(S(=O)(=O)N(C)c2ccccc2)cc1	none
Cc1cc(NS(=O)(=O)c2ccc(NC(=S)NC(=O)c3cccc(S(=O)(=O)N(C)C)c3)cc2)no1	ARFGAP1 inh 29 | ARFGAP1 confirm 38
Oc1ccc(/C=N/Nc2cccc3cccnc23)c(O)c1	ARFGAP1 inh 51 | ARFGAP1 confirm inactive
COc1ccc(C(=O)N/C(=C\c2cn(C)c3ccccc23)C(=O)OCC(C)C)cc1	none
O=C(Nc1sc2c(c1C(=O)O)CCCC2)c1cccs1	none
CN(C)c1ccc(NC(=O)CSc2nc(N)c(C(=O)Nc3ccc(N(C)C)cc3)s2)cc1	ARFGAP1 inh 25 | ARFGAP1 confirm inactive
Cc1ccc(S(=O)(=O)Nc2ccccc2C(=O)N2CCCC2)cc1	none
COc1ccc(/C=C/C(=O)N(C)CC(=O)Nc2cccc(F)c2)cc1S(=O)(=O)N1CCCCC1	none (no result: proCasp3 act, LANA-H2B inh, procasp7 counter, Yeast superoxide)
COc1cc(/C=N/NC(=O)c2ccc(Cl)c(S(N)(=O)=O)c2)ccc1OCC(N)=O	ARFGAP1 inh 44 | ARFGAP1 confirm inactive
Cc1ccccc1Nc1c([N+](=O)[O-])cncc1[N+](=O)[O-]	ARFGAP1 inh 27 | ARFGAP1 confirm inactive
COc1cccc(C2NC(=S)N(Cc3ccc(Br)cc3)C(C)=C2C(C)=O)c1 (stereo not drawn)	none (no result: proCasp3 act, LANA-H2B inh, procasp7 counter, Yeast superoxide)
COC(=O)CSc1nnc2n1C(C)(C)Cc1ccccc1-2	none
N#Cc1c(NC(=O)C2CC(c3c(F)cccc3Cl)=NO2)sc2c1CCC2 (stereo not drawn)	ARFGAP1 inh 35 | ARFGAP1 confirm 56
COc1ccc(-n2c(=O)c3c4c(sc3n(CC(=O)Nc3cc(C)[nH]n3)c2=O)CCCC4)c(OC)c1	ARFGAP1 inh 33 | ARFGAP1 confirm 33
